The nature of experiment [1]: Inhibition of rat liver CK2. Put shortly:
(§1)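 Each kinase's activity was measured by a method given in the Supporting Information. IC50 values are means of at least three independent experiments, with SEM never above 15%.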

In a further experiment the test system is FEPD. Description: Antiproliferative activity against FEPD by MTT assay. The class given is functional, Homo sapiens. Put shortly:
(§2)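 MTT viability in ALCL lines cultured 48 h with or without compound at 5-100 × 10^-6 M. Viability is expressed relative to DMSO-treated control cells, set at 1.0. Values are means of triplicate cultures.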
(In general: Tetrazolium dyes change colour on reduction, which living cells bring about.)

In experiment [2] the target is T1, NPM/ALK (Nucleophosmin/ALK tyrosine kinase receptor) (Homo sapiens) (UniProt Q9UM73+P06748). Description: Antiproliferative activity against KARPAS299 expressing NPM-ALK by MTT assay. It counts as functional. The following applies: concentration not given here. Put shortly:
as §2

Experiment [3] concerns the target T1, NPM/ALK (Nucleophosmin/ALK tyrosine kinase receptor) (Homo sapiens). Description: Antiproliferative activity against SUDHL1 expressing NPM-ALK by MTT assay. The class given is functional. As to conditions: concentration not given here. Put shortly: as §2
For experiment [4], the target named is Tyrosine-protein kinase Lyn (Rattus norvegicus, UniProt Q07014). Description: Inhibition of rat spleen Lyn. The class given is tissue-based. Put shortly: as §1
In experiment [5] the target is Tyrosine-protein kinase CSK (Rattus norvegicus, UniProt P32577). Description: Inhibition of rat spleen CSK. The class given is tissue-based. Put shortly: as §1
Experiment [6] addresses NPM/ALK (Nucleophosmin/ALK tyrosine kinase receptor) (Homo sapiens, UniProt Q9UM73). Description: Inhibition of NPM-ALK. The class given is protein assay. Put shortly:
as §1

Experiment [7] concerns the target Proto-oncogene tyrosine-protein kinase receptor Ret (Homo sapiens, UniProt P07949). Description: Inhibition of RET. Put shortly:
as §1

For experiment [8], the target named is Tyrosine-protein kinase SYK (Rattus norvegicus, UniProt Q64725). Description: Inhibition of rat spleen SYK. It counts as tissue-based. Put shortly:
as §1

The target of experiment [9] is Glycogen synthase kinase-3 beta (Homo sapiens, UniProt P49841). Description: Inhibition of human recombinant GSK3-beta. Put shortly: as §1
Experiment [10] concerns the target T2, Receptor-type tyrosine-protein kinase FLT3 (Homo sapiens, UniProt P36888).
T2 sequence (P36888 whole entry): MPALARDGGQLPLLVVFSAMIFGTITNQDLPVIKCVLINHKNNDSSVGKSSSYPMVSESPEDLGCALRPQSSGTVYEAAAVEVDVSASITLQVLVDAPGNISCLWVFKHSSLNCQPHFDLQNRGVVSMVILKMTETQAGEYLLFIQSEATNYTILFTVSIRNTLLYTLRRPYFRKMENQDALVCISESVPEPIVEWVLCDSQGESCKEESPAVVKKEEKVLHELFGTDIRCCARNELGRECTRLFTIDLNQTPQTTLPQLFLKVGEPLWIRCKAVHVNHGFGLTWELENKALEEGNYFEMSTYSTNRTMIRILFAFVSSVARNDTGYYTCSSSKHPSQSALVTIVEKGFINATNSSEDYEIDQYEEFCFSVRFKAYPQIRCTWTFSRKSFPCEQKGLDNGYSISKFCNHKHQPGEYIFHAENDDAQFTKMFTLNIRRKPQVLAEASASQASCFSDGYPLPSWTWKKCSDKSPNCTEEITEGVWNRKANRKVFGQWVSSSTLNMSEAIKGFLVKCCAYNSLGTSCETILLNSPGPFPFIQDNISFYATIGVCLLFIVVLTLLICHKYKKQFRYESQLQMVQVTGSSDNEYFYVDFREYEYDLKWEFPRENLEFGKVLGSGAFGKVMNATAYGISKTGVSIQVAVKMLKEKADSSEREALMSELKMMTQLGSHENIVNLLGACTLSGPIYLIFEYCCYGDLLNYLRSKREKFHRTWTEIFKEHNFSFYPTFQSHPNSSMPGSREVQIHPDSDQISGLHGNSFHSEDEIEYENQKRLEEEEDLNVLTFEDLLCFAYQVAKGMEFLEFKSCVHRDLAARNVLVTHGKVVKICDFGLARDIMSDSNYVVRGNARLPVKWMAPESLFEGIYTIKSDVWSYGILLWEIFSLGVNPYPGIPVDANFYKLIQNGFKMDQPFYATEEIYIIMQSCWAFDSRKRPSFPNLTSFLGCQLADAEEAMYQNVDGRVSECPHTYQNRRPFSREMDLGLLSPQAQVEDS
Description: Inhibition of FLT3. Put shortly: as §1

The target in experiment [11] is cAMP-dependent protein kinase (PKA) (Homo sapiens, UniProt P22694+P17612+P22612). Description: Inhibition of PKA. It counts as protein assay. Put shortly: as §1
A short description of experiment [12]: Inhibition of rat liver CK1. Put shortly: as §1
The target of experiment [13] is Dual specificity tyrosine-phosphorylation-regulated kinase 1A (Homo sapiens, UniProt Q13627). Description: Inhibition of human recombinant DYRK1a. Put shortly: as §1
Experiment [14] has as its target T1, NPM/ALK (Nucleophosmin/ALK tyrosine kinase receptor) (Homo sapiens). Description: Antiproliferative activity against SR786 expressing NPM-ALK by MTT assay. As to conditions: concentration not given here. The class given is functional. Put shortly:
as §2

Experiment [15] concerns the target Tyrosine-protein kinase Fgr (Rattus norvegicus, UniProt Q6P6U0). Description: Inhibition of rat spleen FGR. The class given is tissue-based. Put shortly:
as §1

T1 sequence (P06748 whole entry partner): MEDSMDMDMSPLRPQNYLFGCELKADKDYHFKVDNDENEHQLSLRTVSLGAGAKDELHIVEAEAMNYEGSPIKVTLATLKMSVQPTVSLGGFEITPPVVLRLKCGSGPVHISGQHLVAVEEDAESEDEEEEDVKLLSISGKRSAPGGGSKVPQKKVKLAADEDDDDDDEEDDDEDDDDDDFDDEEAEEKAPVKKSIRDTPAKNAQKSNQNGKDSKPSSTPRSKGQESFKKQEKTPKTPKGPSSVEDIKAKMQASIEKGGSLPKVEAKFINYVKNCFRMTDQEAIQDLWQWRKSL
T1 sequence (Q9UM73 19-1620 limits assumed): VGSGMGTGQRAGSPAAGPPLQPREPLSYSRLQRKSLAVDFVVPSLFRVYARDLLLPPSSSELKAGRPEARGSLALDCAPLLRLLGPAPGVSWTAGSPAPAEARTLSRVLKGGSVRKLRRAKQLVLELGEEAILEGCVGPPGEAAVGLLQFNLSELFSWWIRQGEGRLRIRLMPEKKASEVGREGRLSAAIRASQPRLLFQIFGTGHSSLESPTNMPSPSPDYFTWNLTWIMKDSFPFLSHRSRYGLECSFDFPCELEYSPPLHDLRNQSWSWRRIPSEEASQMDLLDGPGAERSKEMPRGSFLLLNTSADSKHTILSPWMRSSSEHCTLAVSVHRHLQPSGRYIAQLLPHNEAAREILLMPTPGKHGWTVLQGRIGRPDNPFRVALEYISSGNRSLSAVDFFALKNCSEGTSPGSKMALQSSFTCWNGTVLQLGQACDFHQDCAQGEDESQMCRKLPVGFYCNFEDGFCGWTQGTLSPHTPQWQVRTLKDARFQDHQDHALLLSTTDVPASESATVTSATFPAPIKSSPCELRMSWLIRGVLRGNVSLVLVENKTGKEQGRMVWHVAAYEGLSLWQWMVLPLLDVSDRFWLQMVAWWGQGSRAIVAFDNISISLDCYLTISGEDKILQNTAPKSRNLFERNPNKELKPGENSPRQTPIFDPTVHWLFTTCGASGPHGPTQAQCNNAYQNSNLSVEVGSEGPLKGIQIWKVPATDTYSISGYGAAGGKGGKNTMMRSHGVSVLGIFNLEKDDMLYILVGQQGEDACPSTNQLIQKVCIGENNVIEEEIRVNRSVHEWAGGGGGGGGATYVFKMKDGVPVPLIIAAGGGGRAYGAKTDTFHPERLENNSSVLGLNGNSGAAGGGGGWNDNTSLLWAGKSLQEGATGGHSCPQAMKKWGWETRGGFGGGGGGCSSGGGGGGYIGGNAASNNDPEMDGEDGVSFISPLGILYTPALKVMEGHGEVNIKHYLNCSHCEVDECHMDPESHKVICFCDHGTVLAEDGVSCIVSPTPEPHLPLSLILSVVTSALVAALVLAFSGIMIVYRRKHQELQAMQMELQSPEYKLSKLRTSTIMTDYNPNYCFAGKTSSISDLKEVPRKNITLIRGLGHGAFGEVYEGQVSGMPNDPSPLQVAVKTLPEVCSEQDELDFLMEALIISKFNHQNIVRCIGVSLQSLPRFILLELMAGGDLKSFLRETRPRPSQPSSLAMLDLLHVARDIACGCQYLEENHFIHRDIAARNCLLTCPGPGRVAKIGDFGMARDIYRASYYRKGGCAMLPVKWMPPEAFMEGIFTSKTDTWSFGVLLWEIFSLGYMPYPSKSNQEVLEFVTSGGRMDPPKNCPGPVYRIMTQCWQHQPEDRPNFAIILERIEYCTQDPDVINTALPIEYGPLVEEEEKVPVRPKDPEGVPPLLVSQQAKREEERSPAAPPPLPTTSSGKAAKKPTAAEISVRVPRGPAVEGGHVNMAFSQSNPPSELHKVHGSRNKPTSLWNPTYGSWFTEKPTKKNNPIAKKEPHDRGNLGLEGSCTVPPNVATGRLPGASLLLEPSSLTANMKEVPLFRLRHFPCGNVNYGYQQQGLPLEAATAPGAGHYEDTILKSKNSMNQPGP
Chain of Glycogen synthase kinase-3 beta (P49841 whole entry): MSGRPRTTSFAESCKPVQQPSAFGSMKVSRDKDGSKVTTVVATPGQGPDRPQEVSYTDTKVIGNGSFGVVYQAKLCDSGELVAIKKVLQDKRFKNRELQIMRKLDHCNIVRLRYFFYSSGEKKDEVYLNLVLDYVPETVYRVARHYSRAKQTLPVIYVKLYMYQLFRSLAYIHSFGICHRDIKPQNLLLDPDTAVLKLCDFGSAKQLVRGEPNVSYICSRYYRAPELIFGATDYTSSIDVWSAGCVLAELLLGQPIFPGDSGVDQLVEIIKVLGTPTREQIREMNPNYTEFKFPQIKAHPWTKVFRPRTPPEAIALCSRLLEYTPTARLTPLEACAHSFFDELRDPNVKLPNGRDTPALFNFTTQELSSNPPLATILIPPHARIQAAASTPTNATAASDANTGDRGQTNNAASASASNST
Chain of NPM/ALK (Nucleophosmin/ALK tyrosine kinase receptor) (Q9UM73 whole entry): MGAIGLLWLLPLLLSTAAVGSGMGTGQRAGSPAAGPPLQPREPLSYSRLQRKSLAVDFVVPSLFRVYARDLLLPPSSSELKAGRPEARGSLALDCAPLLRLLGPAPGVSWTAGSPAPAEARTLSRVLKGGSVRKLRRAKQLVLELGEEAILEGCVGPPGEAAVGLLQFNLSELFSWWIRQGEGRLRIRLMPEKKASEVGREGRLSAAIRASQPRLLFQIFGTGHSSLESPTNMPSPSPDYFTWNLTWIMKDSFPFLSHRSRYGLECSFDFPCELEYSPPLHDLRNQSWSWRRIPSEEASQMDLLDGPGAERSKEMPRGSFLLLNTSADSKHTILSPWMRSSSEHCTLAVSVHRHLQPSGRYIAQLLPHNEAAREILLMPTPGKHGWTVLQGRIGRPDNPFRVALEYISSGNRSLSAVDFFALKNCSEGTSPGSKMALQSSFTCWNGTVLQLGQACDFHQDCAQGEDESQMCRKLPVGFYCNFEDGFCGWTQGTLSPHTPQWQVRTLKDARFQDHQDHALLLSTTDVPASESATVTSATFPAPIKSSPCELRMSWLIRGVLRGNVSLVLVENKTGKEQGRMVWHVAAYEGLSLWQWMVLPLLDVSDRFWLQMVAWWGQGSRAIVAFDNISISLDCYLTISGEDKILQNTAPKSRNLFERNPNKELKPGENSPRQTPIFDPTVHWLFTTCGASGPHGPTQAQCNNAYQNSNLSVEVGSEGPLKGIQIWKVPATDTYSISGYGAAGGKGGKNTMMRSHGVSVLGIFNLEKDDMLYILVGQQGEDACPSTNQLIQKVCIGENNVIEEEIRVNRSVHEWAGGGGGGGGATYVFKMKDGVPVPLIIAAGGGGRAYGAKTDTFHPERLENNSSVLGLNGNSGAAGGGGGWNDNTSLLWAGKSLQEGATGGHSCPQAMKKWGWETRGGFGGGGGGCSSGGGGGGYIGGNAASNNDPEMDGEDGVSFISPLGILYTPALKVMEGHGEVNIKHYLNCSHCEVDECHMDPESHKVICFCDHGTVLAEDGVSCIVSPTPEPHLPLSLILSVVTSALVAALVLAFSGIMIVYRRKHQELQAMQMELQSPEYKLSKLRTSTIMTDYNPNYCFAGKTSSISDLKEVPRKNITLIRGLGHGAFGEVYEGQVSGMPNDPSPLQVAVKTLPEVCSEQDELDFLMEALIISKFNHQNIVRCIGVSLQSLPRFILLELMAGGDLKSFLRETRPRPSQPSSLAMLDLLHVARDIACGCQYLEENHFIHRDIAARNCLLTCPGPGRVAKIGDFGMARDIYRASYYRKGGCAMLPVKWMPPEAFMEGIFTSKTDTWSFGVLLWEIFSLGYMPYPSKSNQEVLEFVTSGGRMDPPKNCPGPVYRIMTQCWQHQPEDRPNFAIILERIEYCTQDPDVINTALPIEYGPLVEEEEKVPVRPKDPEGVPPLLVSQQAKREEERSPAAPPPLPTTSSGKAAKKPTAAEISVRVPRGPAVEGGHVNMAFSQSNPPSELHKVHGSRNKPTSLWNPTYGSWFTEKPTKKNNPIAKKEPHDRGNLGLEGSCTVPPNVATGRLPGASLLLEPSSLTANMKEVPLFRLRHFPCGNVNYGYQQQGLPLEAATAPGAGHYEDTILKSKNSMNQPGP
Chain of NPM/ALK (Nucleophosmin/ALK tyrosine kinase receptor) (P06748 whole entry, further chain): as the sequence (P06748 whole entry partner) above
Chain of Tyrosine-protein kinase Fgr (Q6P6U0 whole entry): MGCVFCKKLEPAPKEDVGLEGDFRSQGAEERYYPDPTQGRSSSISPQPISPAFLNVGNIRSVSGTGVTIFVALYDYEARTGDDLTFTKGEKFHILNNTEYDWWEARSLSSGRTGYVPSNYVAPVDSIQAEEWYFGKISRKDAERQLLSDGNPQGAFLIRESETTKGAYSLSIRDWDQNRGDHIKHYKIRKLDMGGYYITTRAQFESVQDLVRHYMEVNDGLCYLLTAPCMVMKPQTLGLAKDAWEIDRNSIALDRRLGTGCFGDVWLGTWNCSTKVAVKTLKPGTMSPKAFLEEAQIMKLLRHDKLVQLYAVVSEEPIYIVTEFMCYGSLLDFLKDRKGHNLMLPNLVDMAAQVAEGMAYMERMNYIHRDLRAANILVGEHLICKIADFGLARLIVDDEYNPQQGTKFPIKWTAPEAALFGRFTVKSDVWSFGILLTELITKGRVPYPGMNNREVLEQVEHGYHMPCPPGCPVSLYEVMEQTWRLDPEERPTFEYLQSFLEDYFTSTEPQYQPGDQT
Chain of Tyrosine-protein kinase Lyn (Q07014 whole entry): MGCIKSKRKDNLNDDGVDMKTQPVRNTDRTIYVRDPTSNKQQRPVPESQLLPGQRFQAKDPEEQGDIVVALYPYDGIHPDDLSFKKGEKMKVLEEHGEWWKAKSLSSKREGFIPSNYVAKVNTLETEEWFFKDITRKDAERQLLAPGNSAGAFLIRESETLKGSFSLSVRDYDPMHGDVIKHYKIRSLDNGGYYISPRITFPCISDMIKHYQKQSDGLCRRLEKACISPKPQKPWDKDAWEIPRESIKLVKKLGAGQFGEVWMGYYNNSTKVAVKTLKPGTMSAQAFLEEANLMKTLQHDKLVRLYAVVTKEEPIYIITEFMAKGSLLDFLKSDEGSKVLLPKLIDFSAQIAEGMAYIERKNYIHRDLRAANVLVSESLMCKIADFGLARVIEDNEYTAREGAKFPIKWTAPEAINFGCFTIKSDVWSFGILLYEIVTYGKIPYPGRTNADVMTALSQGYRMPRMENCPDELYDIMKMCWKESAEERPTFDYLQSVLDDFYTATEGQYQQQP

Broadly, the IC50 is the concentration needed to halve the response being measured. By Ki is commonly meant the equilibrium dissociation constant of an inhibitor or competing ligand from its target. Read a low Ki as higher affinity. As usually defined, the Inhibition is the percentage by which the read-out fell short of the control. A higher Inhibition goes with a response far below the control. As usually defined, the inhibition is how much of the control response was suppressed. A low value points to a weak effect. For `O=c1oc2c(O)c(O)cc3c(=O)oc4c(O)c(O)cc1c4c23` [ELLAGIC ACID], the IC50 in experiment [1] was 0.04 µM; in experiment [4], 2.9 µM; in experiment [5] it was more than 40 µM; in [6], more than 40 µM; in experiment [7] it was more than 40 µM; in experiment [8], 4.3 µM. In addition, the IC50 in experiment [9] is 7.5 µM; in experiment [10] it was more than 40 µM; in experiment [11], 3.5 µM; in experiment [12], 13 µM; in [13], more than 40 µM; in experiment [15] it was 9.4 µM. Further, in experiment [1], the inhibitory constant (Ki) was 0.02 µM. The same compound yielded an Inhibition in the experiment with FEPD of 70%. Moreover, the inhibition in experiment [2] was 60%; in [3], 85%; in experiment [14] it was 40%.

The record behind these values is ChEMBL document CHEMBL1146093, “Identification of ellagic acid as potent inhibitor of protein kinase CK2: a successful example of a virtual screening application” (J Med Chem, 2006).
